# Source: PubChem BioAssay
# In the library only some 2.2% were active in any assay of this set; here they are far more common.
# C8 TRAIL sens – sensitizes caspase-8 expressing cells to TRAIL; inhibition (viability loss, TRAIL sensitization), % at 10 µM; NB7+C8 cells + TRAIL, ATPlite viability luminescence; hit rate 1% among 360,000; AID 624354;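 active = compounds causing at least 50% loss of cell viability in the single-dose screen, relative to plate controls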
# FLuc act counter – firefly luciferase counter-screen for stimulation assays; ATPlite luciferase biochemical, luminescence, 10 min; 0 = ATP-free wells, 1 = DMSO control; activation factor at 10 µM; P08659; 200,000 tested, under 10 active;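 active = luciferase activation factor, scaled between plate controls, of at least 2 with compound at 10 µM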
# Target sequence (P08659 whole entry, looked up): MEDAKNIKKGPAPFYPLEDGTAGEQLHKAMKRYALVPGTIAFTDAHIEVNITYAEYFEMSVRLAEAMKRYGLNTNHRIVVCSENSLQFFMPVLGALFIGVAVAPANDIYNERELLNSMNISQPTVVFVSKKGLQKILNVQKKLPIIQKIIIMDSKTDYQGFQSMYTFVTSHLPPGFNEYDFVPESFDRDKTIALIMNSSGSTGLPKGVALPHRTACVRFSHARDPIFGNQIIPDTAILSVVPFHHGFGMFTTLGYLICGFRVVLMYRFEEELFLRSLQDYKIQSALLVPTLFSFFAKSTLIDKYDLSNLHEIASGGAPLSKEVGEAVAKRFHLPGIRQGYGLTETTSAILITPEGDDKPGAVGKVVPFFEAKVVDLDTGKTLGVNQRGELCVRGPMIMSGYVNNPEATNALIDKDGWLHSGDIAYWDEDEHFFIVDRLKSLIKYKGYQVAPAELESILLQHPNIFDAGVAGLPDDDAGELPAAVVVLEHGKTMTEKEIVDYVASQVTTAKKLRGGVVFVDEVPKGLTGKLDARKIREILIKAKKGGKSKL
#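 System: Luciferase/luciferin detection reagent, cell-free biochemical luciferase assay | Medium: PBS buffer for ATP | Dosing: Test compounds dosed from 2 mM stocks in 100% DMSO | Timing: 10 min at ambient temperature | Signal: Luminescence measurement of luciferase light output | Evaluation: Luciferase activation, seen as luminescence increase over controls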
# FLuc inhib CS – inhibits firefly luciferase, flagging false hits in luciferase inhibition screens; P08659; ATPLite firefly luciferase biochemical luminescence, 10 min; inhibition, % at 10 µM; hit rate 1.5% among 200,000; AID 1006;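 active = inhibition above about 50% when tested at 10 µM, limit read from the data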
# PKD1 kinase inh – PKD1 (human) kinase inhibition; Q15139; inhibition, % (test concentration not listed); AID 797; PKD1 kinase fluorescence polarization assay; hit rate 0.056% among 200,000; in the data active = inhibition above about 50%
# Wee1 stabilizer – human Wee1 degradation inhibition, primary screen | P30291 | HeLa Luc-Wee1K328M stability, luciferase luminescence; 100% = proteasome inhibitor MG132 effect | reporter increase, % at 5 µM | hit rate 1.2% among 220,000;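 active = activation above the mean of all tested compounds plus 3 SD, set per screening run, cut at about 8.8% in these data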;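 also: cells exposed to compound for 20 h before luminescence read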
# PPC-1+TRAIL kill – PPC-1 cancer cell killing with TRAIL present | hit rate 0.41% among 220,000 | PPC-1 cells + TRAIL, ATPLite viability luminescence | cell killing (% activity), % at 4 µM or 5 µM | AID 1443;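 active = cell killing above 50% in the first pass at 4 µM, then a duplicate retest at 5 µM averaging 50% or more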
# PKD FP artifact – counter-screen for PKD inhibitors: fluorescence polarization interference | shares compounds with PKD1 kinase inh | PKD1 FP assay interference counter-screen | inhibition, % at 10 µM | 85 tested, under 10 active | AID 1315; call rule not given here
# Numbers stand for hits; . = inactive; / = not tested or not shown.
SMILES,C8 TRAIL sens,FLuc act counter,FLuc inhib CS,PKD1 kinase inh,Wee1 stabilizer,PPC-1+TRAIL kill,PKD FP artifact
CCOC(=O)N1CCN(c2cc(NCCC(=O)O)c3c4c(onc24)-c2ccccc2C3=O)CC1,.,.,.,56,.,.,.
O=C(COC(=O)c1ccc2c(=O)n3c(nc2c1)CCC3)Nc1ccc(OC(F)F)cc1,.,.,.,.,.,.,/
COCC(C)n1c(C)cc(C(=O)COC(=O)c2cccn2C)c1C (stereo not given),.,/,/,/,/,/,/
CCOC(=O)c1c(N)sc(C(=O)Nc2ccccc2)c1C,63,.,84,.,.,.,/
O=C(NC1CCCCCC1)c1ccco1,.,/,/,/,/,/,/
Cn1c(=O)[nH]c(=O)c2c1nc(NC1CCCCC1)n2CC(=O)NC1CCCCC1,/,.,.,101,.,.,.
O=C(CCN1CCCCC1)NNC(=O)C12CC3CC(CC(C3)C1)C2,.,.,.,.,.,.,/
NC(=NCCc1c[nH]c2ccccc12)NS(=O)(=O)c1cc(F)ccc1F,.,.,.,52,.,.,.
CC1CCCC(C)N1C(=O)Cn1cc(/C=C2/C(=O)Nc3ccccc32)c2ccccc21 (stereo not given),.,.,.,51,.,.,.
CCS(=O)(=O)N1Cc2ccccc2CC1C(=O)Nc1ccc(C)cc1 (stereo not given),.,.,.,.,.,.,/
O=C(N1CCC(n2nc(-c3ccccc3)oc2=O)CC1)C1(c2ccccc2)CC1,.,/,/,/,/,/,/
C=CCn1c(SC(C)C(=O)NCc2ccc3c(c2)OCO3)nnc1C1CCCCC1 (stereo not given),.,.,.,97,.,.,.
CCC(=O)Nc1ccc(-c2ccc(N3CCC(C)CC3)nn2)cc1,.,/,/,/,/,/,/
CCOC(=O)C1C(c2cc(OC)c(OC)c(OC)c2)NC(=S)NC1(O)C(F)(F)F (stereo not given),.,.,.,.,.,.,/
CCCCOc1ccc(-c2ncc(N)cn2)cc1,.,/,/,/,.,.,/
O=C(Nc1ccccc1Cl)ON=C1c2ccccc2-c2ccccc21,.,.,.,61,.,.,.
CS(=O)(=O)Nc1cccc(-c2cc(NC=O)c3ncc(-c4ccc(F)cc4)n3c2)c1,.,/,/,/,/,/,/
COC(=O)c1cccc2c1-c1ccccc1/C2=N/O,.,.,.,70,.,.,.
O=C(O)c1cccc(NC(=O)c2ccccc2)c1,.,/,/,/,/,/,/
COC(=O)c1cccc(F)c1C(=O)c1cccc2ccccc12,.,/,/,/,/,/,/
O=C1c2ccccc2-c2onc3ccc(NCc4ccco4)c1c23,.,.,.,60,.,.,.
CCN1c2ccccc2-c2nc3ccccc3n2C1c1cccnc1 (stereo not given),.,.,.,.,.,.,/
C=CCNC(=S)N1CCC(C(=O)c2ccc(F)cc2)CC1,.,/,/,/,/,/,/
CC(=O)c1ccc2cc3c(cc2c1)OCO3,.,/,/,/,/,/,/
CCOC(=O)N1CCC(NS(=O)(=O)c2cc(Br)cc3c2N(C(=O)CC)CC3)CC1,.,.,.,66,.,.,.
SMILES,C8 TRAIL sens,FLuc act counter,FLuc inhib CS,PKD1 kinase inh,Wee1 stabilizer,PPC-1+TRAIL kill,PKD FP artifact
Nc1nc2nccc(-c3ccc(Cl)cc3)n2n1,.,.,51,.,.,.,/
Cc1cc(N=CC2=C(O)CC(C)(C)CC2=O)no1,.,.,.,60,.,.,.
CCOc1cccc(C2C(C(=O)c3ccc(C)o3)=C(O)C(=O)N2c2nccs2)c1 (stereo not given),.,.,.,88,.,.,71
O=C(Nc1ccccc1)ON=C1c2ccccc2-c2ccccc21,.,.,.,51,.,.,.
Cc1c(C(=O)N/N=C/c2ccc(O)c(Br)c2)sc(N)c1C#N,.,.,.,76,.,.,.
COc1ccc(NC(=S)NC(C)C(c2ccccc2)N2CCOCC2)cc1 (stereo not given),.,.,.,.,.,.,/
COc1cc2oc(=O)cc(CN3CCN(c4ccccc4F)CC3)c2cc1Cl,.,/,/,/,/,/,/
CCCCn1c(=O)[nH]c2nc3cc(N)ccc3nc2c1=O,.,.,.,60,.,.,.
CCN(CC)C(=S)SSC(=S)N(CC)CC,.,.,.,.,.,.,/
COC(=O)c1cn(CC(=O)N2C(C)CCCC2C)c2ccccc12 (stereo not given),.,.,.,.,.,.,/
CC(=O)Nc1ccc2c(c1)c1ccccc1n2C(C)=O,.,.,.,59,.,.,.
O=C(NCc1nnc(SCC(=O)N2CCOCC2)o1)c1ccccc1,.,/,/,/,/,/,/
CCc1ccc(-c2nc(CS(=O)CC(=O)NC3CCCCCC3)c(C)o2)cc1 (stereo not given),.,/,/,/,/,/,/
O=C(Nc1ccsc1C(=O)NC1CC1)c1ccccc1,.,.,.,50,.,.,.
CCOC(=O)c1[nH]c2cc(OC)c(OC)cc2c1NC(=O)CN1CCN(C)CC1,/,.,.,76,.,.,.
CN(C(=O)COC(=O)c1cnc(Cl)c(Cl)c1)C1CCCCC1,69.0,/,/,/,/,/,/
O=C(Nc1cccc([N+](=O)[O-])c1)C12CC3CC(C1)CC(n1cnc([N+](=O)[O-])n1)(C3)C2,.,.,.,62,.,.,.
CCN1/C(=C/C(C)=O)Sc2ccc(OC)cc21,.,.,.,78,.,.,.
CCOc1ccc2noc3c2c1C(=O)c1ccccc1-3,.,.,.,97,.,.,62
O=c1[nH]c(=S)[nH]c2c1C(c1ccc(F)cc1)OC(CCOCc1ccccc1)C2 (stereo not given),.,/,/,/,/,/,/
O=C(CCSc1ccc(Cl)cc1)N1CCN(S(=O)(=O)c2ccccc2)CC1,.,/,/,/,/,/,/
O=C1OCCN1C(=O)[C@H]1[C@H](c2ccc([N+](=O)[O-])cc2)C(c2ccccc2)=NN1c1ccccc1,.,/,/,/,/,/,/
